Data from ChEMBL document CHEMBL1143835, “Antipropionibacterial activity of BAL19403, a novel macrolide antibiotic” (2007).
Converted amounts (≈) assume the structure as drawn.

How the values were obtained:
[1] = test system: Cutibacterium acnes; assay: MBC/MIC ratio of Propionibacterium acnes P95; format: functional
Outline: (§1)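 MIC by CLSI broth microdilution in Wilkins-Chalgren broth in anaerobic jars (O2 <0.1%, CO2 >15%), read after 48 h at 35–37°C on an illuminated plate reader. For MBC, samples were plated onto Wilkins-Chalgren agar and incubated anaerobically for 72 h at 35–37°C before growth was scored.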

[2] = test system: Cutibacterium acnes; assay: Antibacterial activity against drug-resistant Propionibacterium acnes P429:1 (SC) after 48 hrs by broth microdilution method; format: functional
Outline: (§2)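 Broth microdilution MIC in Wilkins-Chalgren broth without lysed horse blood, following CLSI anaerobe guidelines. Plates were held in anaerobic jars with atmosphere generators (O2 <0.1% by 2.5 h, CO2 >15% by 24 h) at 35 to 37°C for 48 h. Growth was read with an illuminated plate reader and magnifying mirror.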

[3] = test system: Staphylococcus epidermidis; assay: Antibacterial activity against Staphylococcus epidermidis after 48 hrs by broth microdilution method; format: functional
[4] = test system: Cutibacterium acnes; assay: Antibacterial activity against drug-resistant Propionibacterium acnes SW54EA after 48 hrs by broth microdilution method; format: functional; outline: as §2
[5] = test system: Cutibacterium acnes; assay: Antibacterial activity against drug-resistant Propionibacterium acnes SW10 after 48 hrs by broth microdilution method; format: functional; outline: as §2
[6] = test system: Cutibacterium acnes; assay: Antibacterial activity against drug-resistant Propionibacterium acnes P95 after 72 hrs; format: functional
Outline: (§3)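 MBC for P. acnes followed MIC assays by standard methodology. Samples were plated on Wilkins-Chalgren agar, incubated anaerobically in GENbox jars at 35 to 37°C, and examined for growth after 72 h.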

[7] = test system: Cutibacterium acnes; assay: Antibacterial activity against drug-resistant Propionibacterium acnes SW11 after 48 hrs by broth microdilution method; format: functional; outline: as §2
[8] = test system: Cutibacterium acnes; assay: MBC/MIC ratio of Propionibacterium acnes EG7NS; format: functional; outline: as §1
[9] = test system: Cutibacterium acnes; assay: Antibacterial activity against drug-resistant Propionibacterium acnes P425:1 after 48 hrs by broth microdilution method; format: functional; outline: as §2
[10] = test system: Cutibacterium acnes; assay: Antibacterial activity against drug-resistant Propionibacterium acnes P95 after 48 hrs by broth microdilution method; format: functional; outline: as §2
[11] = test system: Cutibacterium acnes; assay: Antibacterial activity against drug-resistant Propionibacterium acnes SW3CD after 72 hrs; format: functional; outline: as §3
[12] = test system: Cutibacterium acnes; assay: Antibacterial activity against drug-resistant Propionibacterium acnes SW3CD after 48 hrs by broth microdilution method; format: functional; outline: as §2
[13] = test system: Propionibacterium granulosum; assay: Antibacterial activity against drug-resistant Propionibacterium granulosum NCTC-11865 after 48 hrs by broth microdilution method; format: functional; settings: Cutibacterium granulosum, NCTC-11865, 48 h; outline: as §2
[14] = test system: Staphylococcus aureus; assay: Antibacterial activity against methicillin-susceptible Staphylococcus aureus after 48 hrs by broth microdilution method; format: functional
[15] = test system: Cutibacterium acnes; assay: Antibacterial activity against drug-resistant Propionibacterium acnes SW26 after 48 hrs by broth microdilution method; format: functional; outline: as §2
[16] = test system: Streptococcus equi subsp. zooepidemicus; assay: Antibacterial activity against Streptococcus equi subsp. zooepidemicus after 48 hrs by broth microdilution method; format: functional
[17] = test system: Cutibacterium acnes; assay: Antibacterial activity against drug-resistant Propionibacterium acnes P:413 after 48 hrs by broth microdilution method; format: functional; outline: as §2
[18] = test system: Cutibacterium acnes; assay: Antibacterial activity against drug-resistant Propionibacterium acnes SW101T after 48 hrs by broth microdilution method; format: functional; outline: as §2
[19] = test system: Corynebacterium jeikeium; assay: Antibacterial activity against Corynebacterium jeikeium after 48 hrs by broth microdilution method; format: functional
Outline: (§4)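 Broth microdilution per CLSI in cation-adjusted Mueller-Hinton broth supplemented with 0.5% (vol/vol) Tween 80. Plates incubated at 35°C in ambient air for 44 to 48 h, then read visually. MICs in μg/ml; a geometric mean MIC was calculated across the corynebacterial strains.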

[20] = test system: Staphylococcus aureus; assay: Antibacterial activity against methicillin-resistant Staphylococcus aureus after 20 to 24 hrs by broth microdilution method
[21] = test system: Cutibacterium acnes; assay: Antibacterial activity against drug-resistant Propionibacterium acnes P322:2 after 48 hrs by broth microdilution method; format: functional; outline: as §2
[22] = test system: Staphylococcus aureus; assay: Antibacterial activity against borderline oxacillin-resistant Staphylococcus aureus after 20 to 24 hrs by broth microdilution method
[23] = test system: Cutibacterium acnes; assay: Antibacterial activity against drug-resistant Propionibacterium acnes FG7E after 48 hrs by broth microdilution method; format: functional; outline: as §2
[24] = test system: Cutibacterium acnes; assay: Antibacterial activity against drug-resistant Propionibacterium acnes EG13NS after 48 hrs by broth microdilution method; format: functional; outline: as §2
[25] = test system: Cutibacterium acnes; assay: Antibacterial activity against drug-resistant Propionibacterium acnes GE46EB after 48 hrs by broth microdilution method; format: functional; outline: as §2
[26] = test system: Streptococcus pyogenes; assay: Antibacterial activity against Streptococcus pyogenes after 20 to 24 hrs by broth microdilution method
[27] = test system: Corynebacterium minutissimum; assay: Antibacterial activity against Corynebacterium minutissimum after 48 hrs by broth microdilution method; format: functional; outline: as §4
[28] = test system: Propionibacterium granulosum; assay: Antibacterial activity against drug-resistant Propionibacterium granulosum QK6/92 after 48 hrs by broth microdilution method
[29] = test system: Cutibacterium acnes; assay: Antibacterial activity against drug-resistant Propionibacterium acnes EG7NS after 48 hrs by broth microdilution method; format: functional; outline: as §2
[30] = test system: Cutibacterium acnes; assay: Antibacterial activity against drug-resistant Propionibacterium acnes OK8/97 after 48 hrs by broth microdilution method; format: functional; outline: as §2
[31] = Antibacterial activity against Streptococcus dysgalactiae subsp. dysgalactiae after 48 hrs by broth microdilution method; format: functional
[32] = test system: Cutibacterium acnes; assay: Antibacterial activity against drug-resistant Propionibacterium acnes SW101CDA after 48 hrs by broth microdilution method; format: functional; outline: as §2
[33] = test system: Cutibacterium acnes; assay: MBC/MIC ratio of Propionibacterium acnes SW3CD; format: functional; outline: as §1
[34] = test system: Cutibacterium acnes; assay: Antibacterial activity against drug-resistant Propionibacterium acnes P401:5 after 48 hrs by broth microdilution method; format: functional; outline: as §2
[35] = test system: Cutibacterium acnes; assay: Antibacterial activity against drug-resistant Propionibacterium acnes P429:1 (BC) after 48 hrs by broth microdilution method; format: functional; outline: as §2
[36] = test system: Corynebacterium diphtheriae; assay: Antibacterial activity against Corynebacterium diphtheriae after 48 hrs by broth microdilution method; format: functional; outline: as §4
[37] = test system: Cutibacterium acnes; assay: Antibacterial activity against drug-resistant Propionibacterium acnes GE4E after 48 hrs by broth microdilution method; format: functional; outline: as §2
[38] = test system: Cutibacterium acnes; assay: Antibacterial activity against drug-resistant Propionibacterium acnes SW16 after 48 hrs by broth microdilution method; format: functional; outline: as §2
[39] = test system: Cutibacterium acnes; assay: Antibacterial activity against drug-resistant Propionibacterium acnes SP64E after 48 hrs by broth microdilution method; format: functional; outline: as §2
[40] = test system: Cutibacterium acnes; assay: Antibacterial activity against drug-resistant Propionibacterium acnes D-04/97 after 48 hrs by broth microdilution method; format: functional; outline: as §2
[41] = test system: Cutibacterium acnes; assay: Antibacterial activity against drug-resistant Propionibacterium acnes SW17 after 48 hrs by broth microdilution method; format: functional; outline: as §2
[42] = test system: Corynebacterium amycolatum; assay: Antibacterial activity against Corynebacterium amycolatum after 48 hrs by broth microdilution method; format: functional; outline: as §4
[43] = test system: Cutibacterium acnes; assay: Antibacterial activity against drug-resistant Propionibacterium acnes EG7NS after 72 hrs; format: functional; outline: as §3
[44] = test system: Cutibacterium acnes; assay: Antibacterial activity against drug-resistant Propionibacterium acnes EG3NS after 48 hrs by broth microdilution method; format: functional; outline: as §2
[45] = test system: Cutibacterium acnes; assay: MBC/MIC ratio of Propionibacterium acnes SW101T; format: functional; outline: as §1
[46] = test system: Cutibacterium acnes; assay: Antibacterial activity against drug-resistant Propionibacterium acnes SW101T after 72 hrs; format: functional; outline: as §3
[47] = test system: Cutibacterium acnes; assay: MBC/MIC ratio of Propionibacterium acnes GE4E; format: functional; outline: as §1
[48] = test system: Cutibacterium acnes; assay: Antibacterial activity against drug-resistant Propionibacterium acnes GE4E after 72 hrs; format: functional; outline: as §3

CC[C@H]1OC(=O)[C@H](C)[C@@H](O[C@H]2C[C@@](C)(OC)[C@@H](O)[C@H](C)O2)[C@H](C)[C@@H](O[C@@H]2O[C@H](C)C[C@H](N(C)C)[C@H]2O)[C@](C)(O)C[C@@H](C)C(=O)[C@H](C)[C@@H](O)[C@]1(C)O [ERYTHROMYCIN]
Ratio [1]: >8 | MIC [2]: 4 µg/mL (≈ 5.45 µM) | MIC [3]: 3 µg/mL (≈ 4.09 µM) | MIC [4]: > 512 µg/mL | MIC [5]: ≤ 0.06 µg/mL | MBC [6]: > 32 µg/mL | MIC [7]: 0.125 µg/mL (≈ 0.17 µM) | Ratio [8]: >=533 | MIC [9]: > 512 µg/mL | MIC [10]: 4 µg/mL (≈ 5.45 µM) | MBC [11]: 0.125 µg/mL (≈ 0.17 µM) | MIC [12]: ≤ 0.06 µg/mL | MIC [13]: 0.125 µg/mL (≈ 0.17 µM) | MIC [14]: 3.26 µg/mL (≈ 4.44 µM) | MIC [15]: ≤ 0.06 µg/mL | MIC [16]: 0.14 µg/mL (≈ 0.191 µM) | MIC [17]: ≤ 0.06 µg/mL | MIC [18]: > 512 µg/mL | MIC [19]: 1.47 µg/mL (≈ 2 µM) | MIC [20]: 3.26 µg/mL (≈ 4.44 µM) | MIC [21]: > 512 µg/mL | MIC [22]: 3.26 µg/mL (≈ 4.44 µM) | MIC [23]: > 512 µg/mL | MIC [24]: ≤ 0.06 µg/mL | MIC [25]: > 512 µg/mL | MIC [26]: 0.32 µg/mL (≈ 0.436 µM) | MIC [27]: 1.47 µg/mL (≈ 2 µM) | MIC [28]: 0.5 µg/mL (≈ 0.681 µM) | MIC [29]: ≤ 0.06 µg/mL | MIC [30]: 0.125 µg/mL (≈ 0.17 µM) | MIC [31]: 0.09 µg/mL (≈ 0.123 µM) | MIC [32]: > 512 µg/mL | Ratio [33]: >=2 | MIC [34]: 2 µg/mL (≈ 2.73 µM) | MIC [35]: 2 µg/mL (≈ 2.73 µM) | MIC [36]: 1.47 µg/mL (≈ 2 µM) | MIC [37]: > 512 µg/mL | MIC [38]: ≤ 0.06 µg/mL | MIC [39]: > 512 µg/mL | MIC [40]: ≤ 0.06 µg/mL | MIC [41]: ≤ 0.06 µg/mL | MIC [42]: 1.47 µg/mL (≈ 2 µM) | MBC [43]: > 32 µg/mL | MIC [44]: ≤ 0.06 µg/mL

CN(C)[C@@H]1C(O)=C(C(N)=O)C(=O)[C@@]2(O)C(O)=C3C(=O)c4c(O)cccc4[C@@](C)(O)[C@H]3C[C@@H]12 [TETRACYCLINE]
Ratio [45]: >1 | Ratio [1]: >64 | MIC [2]: ≥ 32 µg/mL | MIC [3]: 7.55 µg/mL (≈ 17 µM) | MIC [4]: 0.5 µg/mL (≈ 1.13 µM) | MIC [5]: 0.5 µg/mL (≈ 1.13 µM) | MBC [6]: 32 µg/mL (≈ 72 µM) | MIC [7]: 2 µg/mL (≈ 4.5 µM) | Ratio [8]: >=533 | MIC [9]: 16 µg/mL (≈ 36 µM) | MIC [10]: 0.5 µg/mL (≈ 1.13 µM) | MBC [11]: > 32 µg/mL | MBC [46]: > 32 µg/mL | MIC [12]: 1 µg/mL (≈ 2.25 µM) | MIC [13]: 0.5 µg/mL (≈ 1.13 µM) | MIC [14]: 3.17 µg/mL (≈ 7.13 µM) | Ratio [47]: >16 | MIC [15]: 0.5 µg/mL (≈ 1.13 µM) | MIC [16]: 8 µg/mL (≈ 18 µM) | MIC [17]: 16 µg/mL (≈ 36 µM) | MIC [18]: 32 µg/mL (≈ 72 µM) | MIC [19]: 5.16 µg/mL (≈ 11.6 µM) | MBC [48]: > 32 µg/mL | MIC [20]: 3.17 µg/mL (≈ 7.13 µM) | MIC [21]: 32 µg/mL (≈ 72 µM) | MIC [22]: 3.17 µg/mL (≈ 7.13 µM) | MIC [23]: 32 µg/mL (≈ 72 µM) | MIC [24]: 1 µg/mL (≈ 2.25 µM) | MIC [25]: 1 µg/mL (≈ 2.25 µM) | MIC [26]: 3.25 µg/mL (≈ 7.31 µM) | MIC [27]: 5.16 µg/mL (≈ 11.6 µM) | MIC [28]: 1 µg/mL (≈ 2.25 µM) | MIC [29]: ≤ 0.06 µg/mL | MIC [30]: 0.5 µg/mL (≈ 1.13 µM) | MIC [31]: 4.58 µg/mL (≈ 10.3 µM) | MIC [32]: ≤ 0.06 µg/mL | Ratio [33]: >32 | MIC [34]: 32 µg/mL (≈ 72 µM) | MIC [35]: 1 µg/mL (≈ 2.25 µM) | MIC [36]: 5.16 µg/mL (≈ 11.6 µM) | MIC [37]: 2 µg/mL (≈ 4.5 µM) | MIC [38]: 0.25 µg/mL (≈ 0.563 µM) | MIC [39]: 1 µg/mL (≈ 2.25 µM) | MIC [40]: 1 µg/mL (≈ 2.25 µM) | MIC [41]: 0.25 µg/mL (≈ 0.563 µM) | MIC [42]: 5.16 µg/mL (≈ 11.6 µM) | MBC [43]: > 32 µg/mL | MIC [44]: 0.5 µg/mL (≈ 1.13 µM)
